An excerpt weighted towards active compounds, which were near 1.4% of everything screened.
PG9 Ab binder – small molecules binding HIV-1 gp120 antibody PG9; TR-FRET gp120-PG9 antibody binding; inhibition, % at 6.7 µM; actives 0.43% (n = 360,000); AID 624416; in the data active = inhibition above about 8.5%
Rev-erbA mod – modulators of human Rev-erb alpha DNA binding. P20393. Rev-erbα–FITC-DNA binding, fluorescence polarization, 90 min. activity, % at 10 µM. actives 0.79% (n = 370,000);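 active = activity above about 14%, limit read from the data; passing the limit was not always enough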;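 note: 0% = DMSO wells with 35 nM protein and 100% = DMSO wells with 750 nM protein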
NR2E3 ag-1 – activates human photoreceptor nuclear receptor NR2E3; Q9Y5X4; GST-NR2E3/biotin-RetCOR TR-FRET, 1536-well; inhibition of corepressor binding, % at 4.78 µM; actives 0.12% (n = 320,000); AID 2300;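 active = percent inhibition above the cutoff of mean plus 3 SD of all tested compounds, set per screening campaign, cut at about 20% in these data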;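 note: 0% = DMSO wells and 100% = biotin wells as full block of FRET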
Target sequence (Q9Y5X4 whole entry, looked up): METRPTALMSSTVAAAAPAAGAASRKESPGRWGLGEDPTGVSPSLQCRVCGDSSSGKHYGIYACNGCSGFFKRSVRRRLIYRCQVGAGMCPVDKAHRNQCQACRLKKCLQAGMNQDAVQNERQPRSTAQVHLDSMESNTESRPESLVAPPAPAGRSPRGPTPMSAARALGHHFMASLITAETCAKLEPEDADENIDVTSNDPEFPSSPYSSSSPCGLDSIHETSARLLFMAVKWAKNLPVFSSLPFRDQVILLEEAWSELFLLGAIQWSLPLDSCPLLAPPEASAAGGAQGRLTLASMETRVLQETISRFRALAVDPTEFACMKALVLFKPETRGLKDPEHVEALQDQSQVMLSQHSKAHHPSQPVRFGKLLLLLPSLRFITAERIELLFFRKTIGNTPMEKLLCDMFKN
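Material – GST-tagged NR2E3 plus biotinylated RetCOR corepressor · Quantity – NR2E3 fusion 1.35 nM · Times – 5 h incubation at 4 °C · Medium – pH 7.5 Tris-based buffer · Technique – TR-FRET, Eu(K)-anti-GST donor, streptavidin-D2 acceptor, ex 340, em 617/671 nm · Benchmarks – high control biotin, low control 0.6% DMSO · Format – 1536-well plates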
NR2E3 ag-2 – human photoreceptor-specific nuclear receptor agonism. inhibition of corepressor binding, % at 3.98 µM. CHO-S Gal4-NCOR/VP16-NR2E3 two-hybrid, luciferase. Q9Y5X4. actives 0.35% (n = 360,000). AID 602229;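 active = inhibition above the mean of all tested compounds plus 3 SD, cut at about 70% in these data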;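 note: 0% = DMSO with NR2E3 transfected cells and 100% = cells lacking NR2E3 construct; higher means lower luciferase signal from less NR2E3 corepressor binding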
PG9 bind confirm – confirmation of small molecules binding HIV-1 gp120 antibody PG9 | shares compounds with PG9 Ab binder | TR-FRET PG9 antibody binding, biochemical | inhibition, % at 6.7 µM | actives 90% (n = 1,500); in the data active = inhibition above about 9%
PGV04 counter – PGV04 control antibody binding, counter-screen. shares compounds with PG9 Ab binder. TR-FRET PGV04 antibody-gp120 binding, biochemical. inhibition, % at 6.7 µM. actives 95% (n = 1,500); in the data active = inhibition above about 9.5%
PG9 bind DR – PG9 antibody binding, dose response | TR-FRET PG9 antibody-gp120 binding inhibition | IC50, µM | AID 651848 | 95 tested, under 10 active | shares compounds with PG9 Ab binder; in the data active = IC50 below about 10 µM
PGV04 binding DR – PGV04 binding, dose response counter-screen. AID 651937. IC50, µM. shares compounds with PG9 Ab binder. actives 20% (n = 95). TR-FRET binding to control antibody PGV04
PG126 DR counter – counter-screen for PG9 binders: binding to control antibody PG126 | shares compounds with PG9 Ab binder | TR-FRET binding to antibody PG126, counterscreen | IC50, µM | actives 20% (n = 95)
NR1D1 mod conf – confirmation of modulators of human Rev-erb alpha DNA binding; shares compounds with Rev-erbA mod; Rev-erb alpha FITC-DNA binding, fluorescence polarization, 90 min; activation, % at 25 µM; actives 61% (n = 3,000);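 active = activation at or above a set limit, or at least 3 SD above the negative control mean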;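 note: 0% = 35 nM protein with DMSO and 100% = 750 nM protein high control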
RORg counter – counter-screen for Rev-erb alpha modulators: RORgamma DNA binding. actives 8% (n = 910). shares compounds with Rev-erbA mod. IC50, µM. purified RORgamma protein-FITC-DNA binding, fluorescence polarization;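 active = Compounds whose fitted half-maximal concentration for disrupting protein-DNA binding is below 10 micromolar; the record names Rev-erb in its text, so the target is in doubt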
Numbers without * were called inactive; i = inactive; nt = no result given. Cut-off read from the data, not from the text of the source, unless noted: active = IC50 below about 9 µM; inactive = the rest.

SMILES | PG9 Ab binder | Rev-erbA mod | NR2E3 ag-1 | NR2E3 ag-2 | PG9 bind confirm | PGV04 counter | NR1D1 mod conf | others
CCn1ncc([N+](=O)[O-])c1C(=O)n1nc(C)cc1C | -2 | 4 | 0 | -47 | nt | nt | nt
O=C(CCCCCn1c(=S)[nH]c2ccc(N3CCOCC3)cc2c1=O)NCc1ccc(Cl)cc1 | 21* | 18* | -9 | -11 | 16* | 25* | 1
Cc1ccc2nc(-c3ccc(NC(=O)CSc4nnc(Cc5cccs5)n4C)cc3)sc2c1 | nt | 43* | nt | nt | nt | nt | 25*
Cc1ccccc1-n1nnnc1SCC(=O)N(C)C1CCS(=O)(=O)C1 (centres undefined) | -1 | -9 | -1 | -1 | nt | nt | nt
Cc1nonc1NC(=O)CSc1nc(C2CCCCC2)nc2ccccc12 | 0 | 0 | -2 | 8 | nt | nt | nt
O=C(COC(=O)c1c(Cl)cccc1Cl)NC1CCCCCCC1 | 0 | 5 | nt | -30 | nt | nt | nt
CCn1c(=O)cc(OCC(=O)N2CCc3ccccc32)c2ccccc21 | 40* | 45* | nt | -19 | 50* | 71* | 12*
O=C(NCc1cccnc1)/C(=C/c1ccc(-c2cccc(Cl)c2)o1)S(=O)(=O)c1ccccc1 | -1 | 4 | 1 | 22 | nt | nt | nt
COc1ccc(-c2c(C)nc3c(-c4ccsc4)cnn3c2N)cc1 | 36* | 108* | 2 | -73 | 8 | 16* | 66* | RORg counter=>40
CCOC(=O)N1CCN(C(=O)c2oc3ccc(S(=O)(=O)N4CCCCC4)cc3c2C)CC1 | -2 | -4 | -2 | 20 | nt | nt | nt
N#Cc1cccc(Oc2ccc(-c3cnc4ccccc4n3)cc2)c1C#N | 0 | 5 | 0 | -1 | nt | nt | nt
CC(=O)c1ccc(N2CCN(S(=O)(=O)c3cc4c(cc3C)NC(=O)CO4)CC2)cc1 | 37* | 31* | -9 | -5 | 33* | 48* | 23*
Cc1n[nH]c(C)c1CCNC(=O)C1CCC(=O)N(Cc2ccccc2F)C1 (centres undefined) | 0 | 17* | -1 | 3 | nt | nt | 0
O=C(CCN1CCN(Cc2ccccc2)CC1)Nc1cccc(Cl)c1 | 0 | -2 | -3 | 19 | nt | nt | nt
Cc1cccc(C(=O)Nc2nc3ccc(S(C)(=O)=O)cc3s2)c1 | 34* | 36* | nt | -148 | 15* | 38* | 22*
N#Cc1c2n(c3c(=O)n(CC(=O)c4ccc(Br)cc4)cnc13)CCCC2 | 0 | 8 | 2 | -1 | nt | nt | nt
CCCCn1nnnc1C1(C)CCC(=O)N1Cc1ccc(F)cc1 (centres undefined) | 0 | -2 | nt | 2 | nt | nt | nt
COc1c(F)c(F)c(C(=O)Nc2ccc(-c3nc4ccccc4[nH]3)cc2)c(F)c1F | 0 | -2 | 0 | -15 | nt | nt | nt
COC(=O)c1c(NC(=O)c2ccn(C)n2)sc2c1CCC2 | 9.0* | 20* | 3 | -4 | 7 | 13* | -5
CCN1CCN(c2ccc(S(=O)(=O)N3CCOCC3)cc2NC(=O)c2ccc(OCC(C)C)cc2)CC1 | 1 | -5 | nt | -11 | nt | nt | nt
O=C1Cc2cc(S(=O)(=O)N3CCN(c4ccc(C(=O)O)cc4)CC3)ccc2N1 | 1 | -5 | nt | -20 | nt | nt | nt
CCN(CC)S(=O)(=O)c1ccc(N2CCCC2)c(NC(=O)C2CSC3(C)CCC(=O)N23)c1 (centres undefined) | 0 | -1 | -2 | -37 | nt | nt | nt
Cn1c2c(c(=O)[nH]c1=O)C(c1ccc(O)cc1)C1=C(N2)c2ccccc2C1=O (centres undefined) | -13 | -4 | 4 | -10 | nt | nt | nt

Bioassay records from PubChem.
